Here are results for 77 molecules from ChEMBL document CHEMBL1125037, “Synthesis and antihypertensive activity of 4-(1,2-dihydro-2-oxo-1-pyridyl)-2H-1-benzopyrans and related compounds, new potassium channel activators” (1990).

The structures appear in SMILES notation.

The subject of the first assay is Rattus norvegicus. As to the kind of experiment: Antihypertensive effect after 1 mg/kg (po) administration in conscious spontaneously hypertensive rat (over a time period of 0-210 minutes). The class given is functional. In short, it runs like this: (§1)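 Male Okamoto-strain SHR (280-330 g, blood pressure >180 mmHg), conscious and unrestrained, given 1 mg/kg orally as a screening dose. Mean arterial pressure was recorded directly and continuously via an aortic catheter from 1 h before to 3.5 h after dosing. The effect is the mean of the maximum individual changes over 3.5 h; N ≥ 3.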
`CC(=O)OC1=C(n2ccccc2=O)c2cc(C#N)ccc2OC1(C)C`: the “Max fall in blood pressure” value worked out at 21 mmHg.

As for `CC1(C)Oc2ccc(C#N)cc2C(n2ccccc2=O)C1=O` (configuration not stated), the “Max fall in blood pressure” value worked out at 20 mmHg.

For the molecule `CC1(C)Oc2ccc(C#N)cc2C(n2ccc(=O)cc2)[C@@H]1O` (some centres not stated), the “Max fall in blood pressure” value was determined as 21 mmHg.

With `CC1(C)Oc2ccc(C#N)cc2C(n2ncc3ccccc3c2=O)[C@@H]1O` (some centres not stated), the “Max fall in blood pressure” value was found to be 38 mmHg.

In the case of `CC1(C)C=C(n2ccccc2=O)c2cc(C=O)ccc2O1`, the “Max fall in blood pressure” value turned out to be 35 mmHg.

In the case of `CC1(C)Oc2ccc(C#N)cc2[C@@H](n2cc([N+](=O)[O-])ccc2=O)[C@@H]1O`, the “Max fall in blood pressure” value is given as 23 mmHg.

As for `COC(=O)c1ccc2c(c1)[C@@H](n1ccccc1=O)[C@H](O)C(C)(C)O2`, the “Max fall in blood pressure” value is given as 49 mmHg.

As for `N#Cc1ccc2c(c1)C(n1ccccc1=O)=CC1(CCCC1)O2`, the “Max fall in blood pressure” value was found to be 26 mmHg.

For `CC1(C)Oc2ccc(/C=C/C#N)cc2[C@@H](n2ccccc2=O)[C@@H]1O`, the “Max fall in blood pressure” value amounted to 25 mmHg.

For `O=c1ccccn1C1=CC2(CCCCC2)Oc2ccc([N+](=O)[O-])cc21`, the “Max fall in blood pressure” value is 22 mmHg.

Regarding `CC1(C)Oc2ccc(/N=C/c3ccc([N+](=O)[O-])cc3)cc2C(N2CCCC2=O)[C@@H]1O` (some centres not stated), the “Max fall in blood pressure” value is given as 26 mmHg.

Regarding `CCOC(=O)c1ccc(=O)n(C2c3cc(C#N)ccc3OC(C)(C)[C@H]2O)n1` (some centres not stated), the “Max fall in blood pressure” value turned out to be 24 mmHg.

Regarding `CC1(C)Oc2ccc(C(=N)S)cc2C(N2CCCC2=O)[C@@H]1O` (some centres not stated), the “Max fall in blood pressure” value was 22 mmHg.

As for `COC1=C(n2ccccc2=O)c2cc(C#N)ccc2OC1(C)C`, the “Max fall in blood pressure” value is reported as 22 mmHg.

With `CC1(C)Oc2ccc(C#N)cc2C(n2ccc3ccccc3c2=O)[C@@H]1O` (some centres not stated), the “Max fall in blood pressure” value came to 24 mmHg.

With `CC1(C)C=C(n2ccc(=O)[nH]c2=O)c2cc(C#N)ccc2O1`, the “Max fall in blood pressure” value came to 23 mmHg.

For the molecule `CC1(C)Oc2ccc(C#N)cc2C(n2cccnc2=O)[C@@H]1O` (some centres not stated), the “Max fall in blood pressure” value is listed as 20 mmHg.

Turning to `CC1(C)Oc2ccc(C#N)cc2C(n2ccc(=O)nc2)[C@@H]1O` (some centres not stated), the “Max fall in blood pressure” value came out at 18 mmHg.

As for `CC1(C)C=C(n2ccccc2=O)c2cc(C(=N)S)ccc2O1`, the “Max fall in blood pressure” value amounted to 23 mmHg.

Consider `CC1(C)Oc2ccc(C#N)cc2[C@@H](n2cc(Cl)ccc2=O)[C@@H]1O`, for which the “Max fall in blood pressure” value was 37 mmHg.

For the molecule `CC1(C)Oc2ccc(C#N)cc2[C@H](n2ccccc2=O)[C@@H]1O`, the “Max fall in blood pressure” value is listed as 26 mmHg.

`CC1(C)C=C(n2cc([N+](=O)[O-])ccc2=O)c2cc(C#N)ccc2O1`: the “Max fall in blood pressure” value came out at 27 mmHg.

Consider `CC1(C)C=C(n2ncccc2=O)c2cc(C#N)ccc2O1`, for which the “Max fall in blood pressure” value is 23 mmHg.

Regarding `CC1(C)C=C(N2CCCCS2(=O)=O)c2cc(C#N)ccc2O1`, the “Max fall in blood pressure” value is listed as 25 mmHg.

Consider `CC1(C)Oc2ccc(-c3ccncc3)cc2C(N2CCCC2=O)[C@@H]1O` (some centres not stated), for which the “Max fall in blood pressure” value worked out at 20 mmHg.

Turning to `CC1(C)C=C(n2ccc(=O)cc2)c2cc(C#N)ccc2O1`, the “Max fall in blood pressure” value is on record as 48 mmHg.

Consider `CC(=O)Nc1cccn([C@@H]2c3cc(C#N)ccc3OC(C)(C)[C@H]2O)c1=O`, for which the “Max fall in blood pressure” value is on record as 22 mmHg.

Take `CC1(C)Oc2ccc(C#N)cc2C(N2CCCCS2(=O)=O)[C@@H]1O` (some centres not stated): the “Max fall in blood pressure” value came to 30 mmHg.

As to `CC1(C)Oc2ccc(C#N)cc2C(n2cnccc2=O)[C@@H]1O` (some centres not stated), the “Max fall in blood pressure” value is on record as 19 mmHg.

For the molecule `CC1(C)Oc2ccc(-c3ccncc3)cc2[C@@H](n2ccccc2=O)[C@@H]1O`, the “Max fall in blood pressure” value came out at 24 mmHg.

Consider `CC1(C)Oc2ccc(C#N)cc2[C@@H](n2cc(N)ccc2=O)[C@@H]1O`, for which the “Max fall in blood pressure” value was determined as 34 mmHg.

With `CC1(C)C=C(n2cc(Cl)ccc2=O)c2cc(C#N)ccc2O1`, the “Max fall in blood pressure” value was 23 mmHg.

In the case of `CC(=O)c1ccc2c(c1)[C@@H](n1ccccc1=O)[C@H](O)C(C)(C)O2`, the “Max fall in blood pressure” value amounted to 38 mmHg.

Turning to `CC1(C)Oc2ccc(C#N)cc2[C@@H](n2cccc(C(=O)O)c2=O)[C@@H]1O`, the “Max fall in blood pressure” value came out at 24 mmHg.

The next assay concerns Rattus norvegicus. Briefly: Antihypertensive effect after 1 mg/kg (po) administration in conscious spontaneously hypertensive rat (over a time period of 0-210 min). The class given is functional, organism-based. Set-up: dose 1 mg/kg. In short, it runs like this: as §1
With `CC1(C)C=C(n2cc(Cl)c(=O)c(Cl)c2)c2cc(C#N)ccc2O1`, the “Max fall in blood pressure” value is “Not significant”.

For `CC1(C)C=C(n2ccc(OCc3ccccc3)cc2=O)c2cc(C#N)ccc2O1`, the “Max fall in blood pressure” value is “Not significant”.

On to `CC1(C)C=C(n2ccccc2=O)c2cc(-c3ccncc3)ccc2O1`, for which the “Max fall in blood pressure” value is “Not significant”.

Take `CCOc1ccn([C@@H]2c3cc(C#N)ccc3OC(C)(C)[C@H]2O)c(=O)c1`: the “Max fall in blood pressure” value was “Not significant”.

For `CC1(C)Oc2ccc(C#N)cc2[C@@H](N2CCCCC2=N)[C@@H]1O`, the “Max fall in blood pressure” value is “Not significant”.

Regarding `CC1(C)Oc2ccc(/N=C/c3ccc(C#N)cc3)cc2C(N2CCCC2=O)[C@@H]1O` (some centres not stated), the “Max fall in blood pressure” value is “Not significant”.

`CC1(C)Oc2ccc(/C=C/c3ccc(C#N)cc3)cc2[C@@H](n2ccccc2=O)[C@@H]1O`: the “Max fall in blood pressure” value was “Not significant”.

Turning to `CC(=O)Nc1ccc(=O)n(C2=CC(C)(C)Oc3ccc(C#N)cc32)c1`, the “Max fall in blood pressure” value was “Not significant”.

Take `O=c1ccccn1[C@@H]1c2cc([N+](=O)[O-])ccc2OC2(CCCCC2)[C@H]1O`: the “Max fall in blood pressure” value was “Not significant”.

`CC1(C)Oc2ccc(NC(=N)S)cc2C(N2CCCC2=O)[C@@H]1O` (some centres not stated): the “Max fall in blood pressure” value was “Not significant”.

As to `CC1(C)C=C(n2cc(Cl)cc(Cl)c2=O)c2cc(C#N)ccc2O1`, the “Max fall in blood pressure” value was “Not significant”.

As to `CC1(C)C=C(n2ccccc2=O)c2cc(C(N)=O)ccc2O1`, the “Max fall in blood pressure” value is “Not significant”.

Take `CC1(C)CC(n2ccc(=O)cc2)c2cc(C#N)ccc2O1` (configuration not stated): the “Max fall in blood pressure” value is “Not significant”.

For the molecule `CC1(C)Oc2ccc(C#N)cc2C(n2cc(Cl)c(=O)c(Cl)c2)[C@@H]1O` (some centres not stated), the “Max fall in blood pressure” value was “Not significant”.

For the molecule `CC1(C)Oc2ccc(-c3nc4ccc[nH]c-4n3)cc2C(N2CCCC2=O)[C@@H]1O` (some centres not stated), the “Max fall in blood pressure” value was “Not significant”.

`COc1cccn([C@@H]2c3cc(C#N)ccc3OC(C)(C)[C@H]2O)c1=O`: the “Max fall in blood pressure” value is “Not significant”.

With `CC1(C)Oc2ccc(C#N)cc2[C@@H](n2cccc([N+](=O)[O-])c2=O)[C@@H]1O`, the “Max fall in blood pressure” value was “Not significant”.

Consider `CC1(C)Oc2ccc(C#N)cc2[C@@H](n2cc(Br)cc(Br)c2=O)[C@@H]1O`, for which the “Max fall in blood pressure” value was “Not significant”.

For `N#Cc1ccc2c(c1)[C@@H](n1ccccc1=O)[C@H](O)C1(CCCC1)O2`, the “Max fall in blood pressure” value was “Not significant”.

Turning to `CC1(C)Oc2ccc(C#N)cc2[C@@H](n2cc(C(=O)O)ccc2=O)[C@@H]1O`, the “Max fall in blood pressure” value is “Not significant”.

`CC1(C)Oc2ccc(C#N)cc2[C@@H](n2cc(Cl)cc(Cl)c2=O)[C@@H]1O`: the “Max fall in blood pressure” value was “Not significant”.

Regarding `CC1(C)Oc2ccc(C#N)cc2[C@@H](n2ccc(OCc3ccccc3)cc2=O)[C@@H]1O`, the “Max fall in blood pressure” value was “Not significant”.

For the molecule `Cc1csc(Nc2ccc3c(c2)C(N2CCCC2=O)[C@H](O)C(C)(C)O3)n1` (some centres not stated), the “Max fall in blood pressure” value is “Not significant”.

`CC1(C)Oc2ccc(-c3nn[nH]n3)cc2C(N2CCCC2=O)[C@@H]1O` (some centres not stated): the “Max fall in blood pressure” value is “Not significant”.

For `CC1(C)Oc2ccc(C(=N)S)cc2[C@@H](n2ccccc2=O)[C@@H]1O`, the “Max fall in blood pressure” value was “Not significant”.

In the case of `CC1(C)Oc2ccc(/N=C/c3ccc(Cl)cc3Cl)cc2C(N2CCCC2=O)[C@@H]1O` (some centres not stated), the “Max fall in blood pressure” value was “Not significant”.

As for `CC1(C)Oc2ccc([N+](=O)[O-])cc2[C@@H](N2CCCC2=N)[C@@H]1O`, the “Max fall in blood pressure” value is “Not significant”.

Take `COC(=O)c1ccc2c(c1)C(n1ccccc1=O)C(=O)C(C)(C)O2` (configuration not stated): the “Max fall in blood pressure” value was “Not significant”.

In the case of `N#Cc1ccc2c(c1)C(n1ccccc1=O)=CC1(CCCCC1)O2`, the “Max fall in blood pressure” value was “Not significant”.

For `CC1(C)Oc2ccc(C3=NCCN3)cc2C(N2CCCC2=O)[C@@H]1O` (some centres not stated), the “Max fall in blood pressure” value is “Not significant”.

As to `O=c1ccccn1[C@@H]1c2cc([N+](=O)[O-])ccc2OC2(CCCC2)[C@H]1O`, the “Max fall in blood pressure” value was “Not significant”.

With `N#Cc1ccc2c(c1)[C@@H](n1ccccc1=O)[C@H](O)C1(CCCCC1)O2`, the “Max fall in blood pressure” value was “Not significant”.

Consider `CC1(C)Oc2ccc(-c3nc4ccccc4[nH]3)cc2C(N2CCCC2=O)[C@@H]1O` (some centres not stated), for which the “Max fall in blood pressure” value was “Not significant”.

With `CC(=O)Nc1ccc(=O)n([C@@H]2c3cc(C#N)ccc3OC(C)(C)[C@H]2O)c1`, the “Max fall in blood pressure” value is “Not significant”.

In the case of `CC1(C)Oc2ccc(C#N)cc2C(n2ccc(=O)[nH]c2=O)[C@@H]1O` (some centres not stated), the “Max fall in blood pressure” value is “Not significant”.

For the molecule `CC1(C)Oc2ccc(Br)cc2[C@@H](n2ccccc2=O)[C@@H]1O`, the “Max fall in blood pressure” value is “Not significant”.

`CCOC(=O)c1ccc2c(c1)[C@@H](n1ccccc1=O)[C@H](O)C(C)(C)O2`: the “Max fall in blood pressure” value was “Not significant”.

Consider `CC1(C)Oc2ccc(C#N)cc2[C@@H](n2cccc(N)c2=O)[C@@H]1O`, for which the “Max fall in blood pressure” value was “Not significant”.

On to `CC1(C)Oc2ccc(C(N)=O)cc2[C@]2(n3ccccc3=O)O[C@H]12`, for which the “Max fall in blood pressure” value is “Not significant”.

Regarding `CC1(C)Oc2ccc(-c3nc4cc[nH]cc-4n3)cc2C(N2CCCC2=O)[C@@H]1O` (some centres not stated), the “Max fall in blood pressure” value is “Not significant”.

For the molecule `CN(C)c1cccn([C@@H]2c3cc(C#N)ccc3OC(C)(C)[C@H]2O)c1=O`, the “Max fall in blood pressure” value is “Not significant”.

With `CC1(C)Oc2ccc(C#N)cc2[C@@H](N2CCC/C2=N\C(=O)c2ccncc2)[C@@H]1O`, the “Max fall in blood pressure” value is “Not significant”.

For the molecule `CC1(C)Oc2ccc(C#N)cc2C(N2CCC(=O)CC2)[C@@H]1O` (some centres not stated), the “Max fall in blood pressure” value is “Not significant”.
